Consider ten molecules from ChEMBL document CHEMBL4725272, “Studies on the stereoselective synthesis and immunosuppressive activity of dihydroartemisinin-O-glycoside derivatives” (Bioorg Med Chem Lett, 2020).

SMILES strings stand for the structures. pIC50: −log10 of the molar value.

Assay [1] is described as follows: (§1) Inhibition of human CD8+ve […] cell proliferation. The assay is classed as functional, tissue-based. The conditions noted are these: CD8-positive T cell. A digest of the protocol:
(§2)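 Human T cells, proliferation inhibition measured over a dose series, run in triplicate (n=3). IC50 was taken from dose-response curves fitted by four-parameter non-linear regression.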

Another assay concerns CD8-positive T cell. The assay is described as §1. The assay is classed as functional, tissue-based. A digest of the protocol: as §2
The nature of assay [2]: Inhibition of human T cell proliferation relative to control. The assay is classed as functional.
Another assay concerns T cell. Kind of assay: Immunosuppressive activity in human primary T-cells extracted form PBMC assessed as inhibition of CD3/CD28-induced IFN-gamma recovery in cell culture media at 2-32 uM incubated for 120 hrs by ELISA. To be noted: dose microM 2-32, time 120.0 hrs. The assay is classed as functional, tissue-based. (An ELISA detects its analyte on a solid surface through an enzyme-linked reagent.)

For a further assay, the system named is CD4+ve Th. Kind of assay: (§3) Inhibition of human CD4+ve Th cell proliferation. The assay is classed as functional, tissue-based. A digest of the protocol: as §2
A short description of assay [3]: as §3. The assay is classed as functional, tissue-based. The procedure, abridged:
as §2

Assay [4] is described as follows: Immunosuppressive activity in human primary T-cells extracted from PBMC assessed as inhibition of CD3/CD28-induced IFN-gamma recovery in cell culture media incubated for 120 hrs by ELISA relative to control. The assay is classed as functional.
The nature of assay [5]: Inhibition of T cell (unknown origin) proliferation. The assay is classed as functional, tissue-based.
Assay [6] can be described thus: Inhibition of B cell (unknown origin) proliferation. The assay is classed as functional, tissue-based.

Usually pIC50 stands for the IC50 on a negative log10 scale, so that one unit is a factor of ten. Higher therefore signals a low IC50. Consider `C[C@H]1[C@H](O[C@@H]2O[C@H](CO)[C@@H](O)[C@H](O)[C@@H]2O)O[C@@H]2O[C@@]3(C)CC[C@H]4[C@H](C)CC[C@@H]1[C@@]24OO3`, for which the pIC50 is 5.58 in assay [1] and 5.46 in assay [3]. In addition, the inhibition result in the assay with CD8-positive T cell, with T cell and in the assay with CD4+ve Th was “Dose-dependent effect” throughout. For the same molecule, the “inhibition (INH)” value in [2] is 88%; in assay [4] it was 98%.
Turning to `C[C@H]1[C@H](O[C@H]2O[C@@H](C)[C@H](O)[C@@H](O)[C@H]2O)O[C@@H]2O[C@@]3(C)CC[C@H]4[C@H](C)CC[C@@H]1[C@@]24OO3`, the figures for the pIC50 in assay [1] and in assay [3] were 5.47 and 5.42, respectively. Moreover, the inhibition entry in the assay on CD8-positive T cell, in the assay with T cell and with CD4+ve Th was “Dose-dependent effect” in each case.
For `C[C@H]1[C@@H](O[C@H]2OC[C@@H](O)[C@H](O)[C@H]2O)O[C@@H]2O[C@@]3(C)CC[C@H]4[C@H](C)CC[C@@H]1[C@@]24OO3`, the figures for the pIC50 in [1] and in assay [3] were 5.02 and 4.96, respectively.
As for `C[C@H]1[C@@H](O[C@H]2OC[C@H](O)[C@H](O)[C@H]2O)O[C@@H]2O[C@@]3(C)CC[C@H]4[C@H](C)CC[C@@H]1[C@@]24OO3`, the pIC50 is 4.89 in assay [1] and 4.85 in assay [3].
`C[C@H]1[C@@H](O[C@H]2O[C@H](CO)[C@H](O)[C@H](O)[C@H]2O)O[C@@H]2O[C@@]3(C)CC[C@H]4[C@H](C)CC[C@@H]1[C@@]24OO3`: the pIC50 in assay [1] is 5.06; in assay [3], 4.98.
On the same counts, the results for `C[C@H]1[C@@H](O[C@H]2O[C@H](CO)[C@@H](O)[C@H](O)[C@H]2O)O[C@@H]2O[C@@]3(C)CC[C@H]4[C@H](C)CC[C@@H]1[C@@]24OO3` are 4.71 and 4.75.
In the same order, the values of `C[C@H]1[C@@H](O[C@@H]2O[C@H](CO)[C@@H](O[C@H]3O[C@H](CO)[C@@H](O)[C@H](O)[C@H]3O)[C@H](O)[C@H]2O)O[C@@H]2O[C@@]3(C)CC[C@H]4[C@H](C)CC[C@@H]1[C@@]24OO3` are 5.40 and 5.04.
On the same counts, the results for `C[C@H]1[C@@H](O)O[C@@H]2O[C@@]3(C)CC[C@H]4[C@H](C)CC[C@@H]1[C@@]24OO3` [ARTENIMOL] are 5.26 and 5.39.
`C[C@H]1[C@@H](O[C@H]2O[C@H](CO)[C@@H](O)[C@H](O)[C@@H]2O)O[C@@H]2O[C@@]3(C)CC[C@H]4[C@H](C)CC[C@@H]1[C@@]24OO3`: the pIC50 in assay [1] and in [3] was less than 4.49 each time.
As for `C[C@H]1[C@@H](OCCN)O[C@@H]2O[C@@]3(C)CC[C@H]4[C@H](C)CC[C@@H]1[C@@]24OO3`, the pIC50 in [1] was 5.87; in assay [3], 5.98; in assay [5], 5.92; in assay [6], 5.59.
